≈ marks a conversion by molar mass, not a printed value. Calls of active or inactive are those of the source. The calls are words filed in the database; no cut-off is given here.
Columns and labels:
[1] = system: Mycobacterium tuberculosis; test: Antimycobacterial activity against drug-susceptible Mycobacterium tuberculosis; format: functional
Staphylococcus aureus [2] = test: Antibacterial activity against methicillin-resistant Staphylococcus aureus SR3637; format: functional
Staphylococcus aureus [3] = test: Antibacterial activity against methicillin-sensitive Staphylococcus aureus ATCC 29213; format: functional
How it was run: (§1)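 Incubation 24/48 h at 37 °C. MIC read as the lowest concentration inhibiting growth. MBC determined by transferring 10 μL from wells onto blood agar, taken as the lowest concentration with no visible growth.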

Enterococcus faecium [4] = test: Antibacterial activity against vancomycin-resistant Enterococcus faecium SR7917; format: functional
Enterococcus faecalis [5] = test: Antibacterial activity against vancomycin-resistant Enterococcus faecalis SR7914; format: functional
Enterococcus faecalis [6] = test: Antibacterial activity against Enterococcus faecalis ATCC 29212; format: functional
Staphylococcus aureus [7] = test: Antibacterial activity against Staphylococcus aureus infected in mouse; format: functional
Enterococcus faecium [8] = test: Antibacterial activity against Enterococcus faecium ATCC 19434; format: functional; how it was run: as §1
Escherichia coli [9] = test: Antibacterial activity against permeabilized Escherichia coli DH5[alpha] assessed as log reduction of colony forming unit at 1 mM; format: functional, organism-based
How it was run: (§2)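 Competent (permeabilized) E. coli DH5α cells were mixed with 5 ng pUC18 (ampR) and serially diluted compound or buffer only. Steps: 30 min on ice, heat shock at 42 °C for 90 s, 5 min on ice, then LB without antibiotic for 1 h at 37 °C with shaking. Plated on LB agarose with ampicillin 100 μg/mL overnight at 37 °C. Colonies counted against the no-compound control.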

Bacillus subtilis = details: at 0.2 mM
[10] = target: T1, Phospho-N-acetylmuramoyl-pentapeptide-transferase (Mycobacterium tuberculosis, UniProt P9WMW7); test: Inhibition of Mycobacterium tuberculosis MraY translocase
T1 sequence (P9WMW7 whole entry): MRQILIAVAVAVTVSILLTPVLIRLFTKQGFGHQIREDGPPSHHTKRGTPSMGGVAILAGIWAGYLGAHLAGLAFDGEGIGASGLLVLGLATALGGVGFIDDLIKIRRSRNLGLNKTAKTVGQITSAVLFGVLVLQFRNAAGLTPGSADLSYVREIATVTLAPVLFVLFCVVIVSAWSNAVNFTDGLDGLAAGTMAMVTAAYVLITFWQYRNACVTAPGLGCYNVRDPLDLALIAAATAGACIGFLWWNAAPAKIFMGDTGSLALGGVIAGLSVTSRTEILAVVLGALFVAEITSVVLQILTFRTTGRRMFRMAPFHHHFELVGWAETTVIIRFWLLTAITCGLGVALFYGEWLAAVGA

Escherichia coli [11] = test: Antibacterial activity against Escherichia coli after 24 to 48 hrs by microdilution method; format: functional; how it was run: as §1
Escherichia coli [12] = test: Antibacterial activity against permeabilized Escherichia coli DH5[alpha] assessed as log reduction of colony forming unit at 10 uM; format: functional, organism-based; how it was run: as §2
Enterococcus faecalis [13] = test: Antibacterial activity against Enterococcus faecalis CCM 4224 after 24 to 48 hrs by microdilution method; format: functional; how it was run: as §1
Pseudomonas aeruginosa = test: Antibacterial activity against Pseudomonas aeruginosa after 24 to 48 hrs by microdilution method; format: functional; how it was run: as §1
[14] = Induction of apoptosis in human Erythroid progenitor cells assessed as caspase 3/7 activation after 4 hrs by Caspase-Glo 3/7 assay
How it was run: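 Cord-blood-derived human erythroid progenitor cells plated at 25000 cells/well and exposed to compound prediluted in medium. Caspase 3/7 activation read by Caspase-Glo 3/7 luminescence 4 h after addition, normalized to untreated control cells set as 100%.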

[15] = Cytotoxicity against human Erythroid progenitor cells assessed as cell viability after 48 hrs by CellTiter-blue assay; format: cell-based
How it was run: (§3)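 Normal human erythroid progenitor cells, expanded from umbilical cord blood, plated at 25000 cells/well immediately before compound addition (added as a 5× predilution in culture medium). Viability by CellTiter-Blue fluorescence 48 h after addition, normalized to untreated cells set as 100%.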

Escherichia coli [16] = test: Antibacterial activity against permeabilized Escherichia coli DH5[alpha] assessed as cell killing at 25 uM; format: functional; how it was run: as §2
Streptococcus agalactiae = test: Antibacterial activity against Streptococcus agalactiae after 24 to 48 hrs by microdilution method; format: functional; how it was run: as §1
[17] = Cytotoxicity against human Erythroid progenitor cells assessed as maximum safe concentration after 48 hrs by CellTiter-blue assay; format: cell-based; details: read-out: Activity; how it was run: as §3

CO[C@@H]1[C@@H](OC)[C@H](C)O[C@@H](OC(=O)C[C@@H](C)CC(=O)O[C@@H](CCCCCCCCCCCC(C)C)CC(=O)O[C@H]2CN(C)[C@@H]([C@H](O[C@@H]3O[C@H](CN)[C@@H](O)[C@H]3O)[C@H]3O[C@@H](n4ccc(=O)[nH]c4=O)[C@H](O)[C@@H]3O)C(=O)N(C)[C@@H]2C(=O)O)[C@@H]1OC [CAPRAZAMYCIN B]
MIC [1]: 3.13 mg/L (≈ 2.7 µM)

CC(C)C[C@H](NC(=O)[C@@H](NC(=O)N[C@H](C(=O)O)C(C)C)[C@@H]1CCNC(=N)N1)C(=O)NCCCN[C@H](C(=O)O)[C@H](O[C@@H]1O[C@H](CN)[C@@H](O)[C@H]1O)[C@H]1O[C@@H](n2ccc(=O)[nH]c2=O)[C@H](O)[C@@H]1O [MURAMYCIN D2]
MIC (Staphylococcus aureus [2]): > 64 mg/L
MIC (Staphylococcus aureus [3]): > 64 mg/L
MIC (Enterococcus faecium [4]): > 64 mg/L
MIC (Enterococcus faecalis [5]): > 64 mg/L
MIC (Enterococcus faecalis [6]): > 64 mg/L
ED50 (Staphylococcus aureus [7]): 1.1 mg/kg
MIC (Enterococcus faecium [8]): > 64 mg/L

O=c1ccn([C@@H]2O[C@H](COP(=O)(O)CCN3C[C@@H](O)[C@H](O)C3)[C@@H](O)[C@H]2O)c(=O)[nH]1
Activity (Escherichia coli [9]): inactive

Cetyltrimethylammonium bromide
inhibition (Bacillus subtilis): Active

CC(C)CCCCCCCC(CC(=O)O[C@H]1CN(C)[C@@H]([C@H](O[C@@H]2O[C@H](CN)[C@@H](O)[C@H]2OS(=O)(=O)O)[C@H]2O[C@@H](n3ccc(=O)[nH]c3=O)[C@H](O)[C@@H]2O)C(=O)N(C)[C@@H]1C(=O)O)OC(=O)CC(C)CC(=O)O (stereo not given in full) [LIPOSIDOMYCIN B]
IC50 [10]: 0.0491 µM

CCCCCCCCCCCCCCCCCCCCOP(=O)(CCN1C[C@@H](O)[C@H](O)C1)OC[C@H]1O[C@@H](n2ccc(=O)[nH]c2=O)[C@H](O)[C@@H]1O (stereo not given in full)
MIC (Escherichia coli [11]): > 200 mg/L
Activity (Escherichia coli [12]): Active
MIC (Enterococcus faecalis [13]): 100 mg/L (≈ 139 µM)
MIC (Pseudomonas aeruginosa): > 200 mg/L
Activity [14]: Non-toxic
IC50 [15]: 31 mg/L (≈ 43.2 µM)
Activity (Escherichia coli [16]): 90%
MIC (Streptococcus agalactiae): 6.25 mg/L (≈ 8.71 µM)
MNTC at 48 h [17]: 15.6 µg/mL
